Results published in ChEMBL document CHEMBL1145112, “Pyrazolo[4,3-e]-1,2,4-triazolo[1,5-c]pyrimidine derivatives as adenosine receptor antagonists. Influence of the N5 substituent on the affinity at the human A 3 and A 2B adenosine receptor subtypes: a molecular modeling investigation” (J Med Chem, 2003).
pIC50, pKi: −log10 of the molar value.

What was measured:
[1] = molecular target: Adenosine receptors; A1 & A2b (Homo sapiens) (UniProt P30542+P29275); test: Relative inhibitory activity against adenosine A1 and A2B receptors; assay type: protein assay
[2] = molecular target: Adenosine receptors; A2b & A3 (Homo sapiens) (UniProt P29275+P0DMS8); test: Relative inhibitory activity against adenosine A3 receptors and A2B receptors; assay type: protein assay
[3] = molecular target: T1, Adenosine receptor A2b (Homo sapiens, UniProt P29275); test: Inhibitory activity against NECA stimulated cAMP accumulation in CHO cells expressing human adenosine A2B receptor; assay type: functional, cell-based
T1 sequence (P29275 whole entry): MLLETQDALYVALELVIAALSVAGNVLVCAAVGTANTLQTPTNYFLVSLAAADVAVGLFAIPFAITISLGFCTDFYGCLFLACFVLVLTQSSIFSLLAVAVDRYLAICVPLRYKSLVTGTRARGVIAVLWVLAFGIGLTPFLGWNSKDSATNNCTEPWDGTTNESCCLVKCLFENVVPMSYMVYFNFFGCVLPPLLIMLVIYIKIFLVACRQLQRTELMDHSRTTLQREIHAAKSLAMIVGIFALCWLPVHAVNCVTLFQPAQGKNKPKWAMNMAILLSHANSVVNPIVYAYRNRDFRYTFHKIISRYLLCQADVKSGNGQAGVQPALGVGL
Summary of the method: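 Transfected CHO cells (1 × 10^6/assay) in pH 7.4 saline/HEPES/glucose medium with 2 IU/mL adenosine deaminase and Ro 20-1724 (phosphodiesterase inhibitor), preincubated 10 min at 37 °C. Antagonism of 100 nM NECA-stimulated cAMP was measured. Reaction stopped with cold 6% TCA, then ether extraction. cAMP was quantified by competitive binding with [3H]-cAMP and beef adrenal binding protein (150 min, 4 °C), with charcoal separation and scintillation counting.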

[4] = molecular target: T2, Adenosine receptor A1 (Homo sapiens, UniProt P30542); test: Displacement of [3H]DPCPX from human Adenosine A1 receptor expressed in CHO cells; assay type: cell-based
T2 sequence (P30542 whole entry): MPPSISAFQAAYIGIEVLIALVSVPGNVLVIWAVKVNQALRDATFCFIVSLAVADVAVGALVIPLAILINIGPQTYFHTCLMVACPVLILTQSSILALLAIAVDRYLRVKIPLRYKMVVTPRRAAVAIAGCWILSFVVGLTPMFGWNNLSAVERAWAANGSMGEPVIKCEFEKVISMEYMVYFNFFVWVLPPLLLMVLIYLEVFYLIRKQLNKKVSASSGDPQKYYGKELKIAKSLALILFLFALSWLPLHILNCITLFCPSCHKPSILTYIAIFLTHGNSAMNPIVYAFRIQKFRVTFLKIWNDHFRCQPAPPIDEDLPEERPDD
Summary of the method: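 Membranes from the transfected cells in 50 mM Tris-HCl, pH 7.4, incubated 120 min at 25 °C with 1 nM [3H]-DPCPX (50 μg protein/assay) and at least six to eight test concentrations. Nonspecific binding was set with 10 μM CHA. Bound and free ligand were separated by GF/B filtration, then scintillation counted. n = 3–6, mean ± SEM.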

[5] = molecular target: T3, Adenosine receptor A3 (Homo sapiens, UniProt P0DMS8); test: Displacement of [3H]MRE3008-F20 from human A3 receptors expressed in HEK293 cells; assay type: cell-based
T3 sequence (P0DMS8 whole entry): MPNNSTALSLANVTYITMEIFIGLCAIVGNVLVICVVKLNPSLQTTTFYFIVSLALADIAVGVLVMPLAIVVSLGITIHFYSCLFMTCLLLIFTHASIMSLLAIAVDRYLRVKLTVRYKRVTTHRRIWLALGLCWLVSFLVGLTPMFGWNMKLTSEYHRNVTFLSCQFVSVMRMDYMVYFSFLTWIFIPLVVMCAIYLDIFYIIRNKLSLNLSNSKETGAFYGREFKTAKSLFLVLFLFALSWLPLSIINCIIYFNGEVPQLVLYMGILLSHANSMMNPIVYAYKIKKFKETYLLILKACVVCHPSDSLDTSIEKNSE
Summary of the method: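 Duplicate competition tubes: 1 nM [3H]-MRE3008-F20 in 50 mM Tris-HCl, 10 mM MgCl2, pH 7.4, membranes (50 μg protein/assay) and at least six to eight ligand concentrations, incubated 120 min at 4 °C. Nonspecific binding was set with 1 μM unlabeled MRE3008-F20. Bound radioactivity was collected on GF/B filters and counted.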

[6] = molecular target: T1, Adenosine receptor A2b; test: Displacement of [3H]DPCPX from human adenosine A2B receptor expressed in HEK293 cells; assay type: cell-based
Summary of the method: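 Competition run 60 min at 25 °C in 50 mM Tris-HCl, 10 mM MgCl2, 1 mM EDTA, 0.1 mM […], pH 7.4, with 2 IU/mL adenosine deaminase. Assays held 40 nM [3H]-DPCPX, membranes (20 μg protein/assay) and at least six to eight compound concentrations. Nonspecific binding was set with 100 μM NECA. Filtered on GF/B and counted. n = 3–6, mean ± SEM.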

[7] = molecular target: Adenosine receptor A2a (Homo sapiens, UniProt P29274); test: Displacement of [3H]ZM-241385 from human adenosine A2A receptors expressed in HEK293 cells; assay type: cell-based
Chain of Adenosine receptor A2a (P29274 whole entry): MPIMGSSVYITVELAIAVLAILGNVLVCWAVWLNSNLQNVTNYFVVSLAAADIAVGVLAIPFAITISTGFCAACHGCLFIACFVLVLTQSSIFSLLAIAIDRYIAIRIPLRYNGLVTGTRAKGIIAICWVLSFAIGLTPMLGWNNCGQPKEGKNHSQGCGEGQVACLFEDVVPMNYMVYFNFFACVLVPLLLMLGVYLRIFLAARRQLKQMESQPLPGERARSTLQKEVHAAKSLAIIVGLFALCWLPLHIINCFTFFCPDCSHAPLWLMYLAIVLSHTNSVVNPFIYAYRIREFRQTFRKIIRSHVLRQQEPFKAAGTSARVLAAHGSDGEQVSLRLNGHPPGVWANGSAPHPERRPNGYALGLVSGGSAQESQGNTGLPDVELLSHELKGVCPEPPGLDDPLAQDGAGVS

Compound	Ratio [1]	Ratio [2]	pIC50 [3]	pKi [4]	pKi [5]	pKi [6]	pKi [7]
O=C(Cc1cccc2ccccc12)Nc1nc2nn(CCc3ccccc3)cc2c2nc(-c3ccco3)nn12	3	4	6.74	7.05	6.92	7.52	7.26
O=C(COc1ccccc1)Nc1nc2nn(CCCc3ccccc3)cc2c2nc(-c3ccco3)nn12	2	1.6	6.85	7.30	7.40	7.60	7.35
CC(C)CCn1cc2c(nc(NC(=O)COc3ccccc3)n3nc(-c4ccco4)nc23)n1	2.2	2	6.82	7.26	7.30	7.60	7.42
O=C(COc1ccccc1)Nc1nc2nn(CCc3ccccc3)cc2c2nc(-c3ccco3)nn12	0.9	13.6	6.89	7.70	6.52	7.66	7.40
O=C(Cc1cccc2ccccc12)Nc1nc2nn(CCCc3ccccc3)cc2c2nc(-c3ccco3)nn12	55	15	6.96	5.96	6.52	7.70	6.10
CC(C)CCn1cc2c(nc(NC(=O)Cc3cccc4ccccc34)n3nc(-c4ccco4)nc23)n1	5.07	7.7	6.77	6.85	6.67	7.55	7.38
Nc1nc2nn(CCc3ccccc3)cc2c2nc(-c3ccco3)nn12	0.2	–	–	–	–	–	–

Results, then the molecule that gave them:

Ratio [1]	Ratio [2]	pIC50 [3]	pKi [4]	pKi [5]	pKi [6]	pKi [7]	Compound
2.67	0.0007	–	–	–	–	–	Cn1cc2c(nc(NC(=O)Nc3ccccc3)n3nc(-c4ccco4)nc23)n1
4.2	0.05	–	–	–	–	–	Cn1cc2c(nc(NC(=O)Cc3ccccc3)n3nc(-c4ccco4)nc23)n1
3.4	1.3	6.68	6.92	7.35	7.46	7.22	O=C(Cc1ccccc1)Nc1nc2nn(CCc3ccccc3)cc2c2nc(-c3ccco3)nn12
6.4	2.6	6.72	6.70	–	7.51	7.24	CC(C)CCn1cc2c(nc(NC(=O)Cc3ccccc3)n3nc(-c4ccco4)nc23)n1
1.9	3	6.60	7.12	–	7.40	7.22	O=C(Cc1ccccc1)Nc1nc2nn(CCCc3ccccc3)cc2c2nc(-c3ccco3)nn12
